B1: tRNA (parent)
chain: GUUCCGUUGGCGUAAUGGUAACGCGUCUCCCUCCUAAGGAGAAGACUGCGGGUUCGAGUCCCGUACGGAACG

Variants of: B1
Assay: yeast fitness, log relative to wild type (ln ratio); higher = fitter; tRNA-Arg(CCU), competitive growth, 37 C, 1 M NaCl
Procedure, shortened: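 A combinatorial tRNA-Arg(CCU) variant library was carried on a HIS3 centromeric plasmid in BY4742 lacking the chromosomal gene, from two independent transformations. Pools grew 4 generations in SC-HIS at 30 °C, then ~6.5 generations (~26.5 h) in SC-HIS 1M NaCl at 37 °C, with three outputs per input. Variants were counted by 125 bp paired-end Illumina sequencing. Fitness is ln of each genotype's generations (OD-scaled log2 output/input frequency, inverse-variance weighted across replicates) over the wild-type's.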

Going from AUUCCUUUGGCGUAAUGGUAACGCGUCUCCCUCCUAAGGAGAAGACUGCGGGUUCGAGUCCCGUAAGGAUUG [G1A G6U C66A A70U C71U] to AUUCCUUUGGCGUAAUGGUAACGCGUUUCCCUCCUAAGGAGAAGACUGCGGGUUCGAGUCCCGUAUGGGAUG [G1A G6U C27U C66U A69G C71U], the “yeast fitness (ln)” value falls from -0.159 to -0.295.

Going from ACUCCGUUGGCGUAAUGGUAACGCGUCUCCCUCCUAAGGAGAAGACUGCGGGUUCGAGUCCCGUACGGAACG [G1A U2C] to AUUCCUUUGGCGUAAUGGUAACGCGUUUCCCUCCUAAGGAGAAGACUGCGGGUUCGAGUCCCGUAUGGAAUG [G1A G6U C27U C66U C71U], the “yeast fitness (ln)” value falls from -0.00128 to -0.389.

Going from AUUCCUUUGGCGUAAUGGUAACGCGUCUCCCUCCUAAGGAGAAGAUUGCGGGUUCGAGUCCCGUAAGGGGCG [G1A G6U C46U C66A A69G A70G] to AUUCCUUUGGCGUAAUGGUAACGCGUCUCCCUCCUAAGGAGAAGAUUGCGGGUUCGAGUCCCGUAAGGGUCG [G1A G6U C46U C66A A69G A70U], the “yeast fitness (ln)” value rises from -0.158 to -0.106.

Compared with AUUCCUUUGGCGUAAUGGUAACGCGUCUCCCUCCUAAGGAGAAGAUUGCGGGUUCGAGUCCCGUAAGGAGUG [G1A G6U C46U C66A A70G C71U], AUUCCUUUGGCGUAAUGGUAACGCGUCUCCCUCCUAAGGAGAAGACUGCGGGUUCGAGUCCCGUAUGGAGUG [G1A G6U C66U A70G C71U] is lower in “yeast fitness (ln)” value: -0.0299 for the first, -0.272 for the second.

Going from AUUCCUUUGGCGUAAUGGUAACGCGUCUCCCUCCUAAGGAGAAGAUUGCGGGUUCGAGUCCCGUAUGGAUUG [G1A G6U C46U C66U A70U C71U] to AUUCCUUUGGCGUAAUGGUAACGCGUCUCCCUCCUAAGGAGAAGACUGCGGGUUCGAGUCCCGUAAGGGUCG [G1A G6U C66A A69G A70U], the “yeast fitness (ln)” value rises from -0.298 to -0.0798.

First: AUUCCUUUGGCGUAAUGGUAACGCGUCUCCCUCCUAAGGAGAAGAUUGCGGGUUCGAGUCCCGUACGGAUUG [G1A G6U C46U A70U C71U]
Second: AUUCCUUUGGCGUAAUGGUAACGCGUCUCCCUCCUAAGGAGAAGAUUGCGGGUUCGAGUCCCGUACGGAAUG [G1A G6U C46U C71U]
The “yeast fitness (ln)” value of the first is lower: -0.185 for the first, -0.183 for the second.

Going from ACUCCGUUGGCGUAAUGGUAACGCGUCUCCCUCCUAAGGAGACGACUGCGGGUUCGAGUCCCGUACGGAUUG [G1A U2C A43C A70U C71U] to ACUCCGUUGGCGUAAUGGUAACGCGUCUCCCUCCUAAGGAGACGACUGCGGGUUCGAGUCCCGUACGGGGUG [G1A U2C A43C A69G A70G C71U], the “yeast fitness (ln)” value rises from -0.278 to -0.0094.

Compared with AUUCCUUUGGCGUAAUGGUAACGCGUCUCCCUCCUAAGGAGAAGAUUGCGGGUUCGAGUCCCGUAUGGGUUG [G1A G6U C46U C66U A69G A70U C71U], AUUCCUUUGGCGUAAUGGUAACGCGUCUCCCUCCUAAGGAGAAGAUUGCGGGUUCGAGUCCCGUACGGGUUG [G1A G6U C46U A69G A70U C71U] is higher in “yeast fitness (ln)” value: -0.441 for the first, -0.321 for the second.

Compared with AUUCCUUUGGCGUAAUGGUAACGCGUCUCCCUCCUAAGGAGAAGACUGCGGGUUCGAGUCCCGUAUGGGUUG [G1A G6U C66U A69G A70U C71U], AUUCCUUUGGCGUAAUGGUAACGCGUCUCCCUCCUAAGGAGAAGAUUGCGGGUUCGAGUCCCGUAAGGGUUG [G1A G6U C46U C66A A69G A70U C71U] is higher in “yeast fitness (ln)” value: -0.525 for the first, -0.341 for the second.

Going from AUUCCUUUGGCGUAAUGGUAACGCGUUUCCCUCCUAAGGAGAAGACUGCGGGUUCGAGUCCCGUAUGGAUUG [G1A G6U C27U C66U A70U C71U] to AUUCCUUUGGCGUAAUGGUAACGCGUCUCCCUCCUAAGGAGAAGAUUGCGGGUUCGAGUCCCGUAUGGAAUG [G1A G6U C46U C66U C71U], the “yeast fitness (ln)” value rises from -0.461 to -0.057.

First: AUUCCUUUGGCGUAAUGGUAACGCGUCUCCCUCCUAAGGAGAAGAUUGCGGGUUCGAGUCCCGUAAGGAAUG [G1A G6U C46U C66A C71U]
Second: ACUCCGUUGGCGUAAUGGUAACGCGUCUCCCUCCUAAGGAGACGACUGCGGGUUCGAGUCCCGUACGGGUUG [G1A U2C A43C A69G A70U C71U]
The “yeast fitness (ln)” value of the first is higher: 0.0017 for the first, -0.29 for the second.

Compared with AUUCCUUUGGCGUAAUGGUAACGCGUCUCCCUCCUAAGGAGAAGACUGCGGGUUCGAGUCCCGUAUGGAUUG [G1A G6U C66U A70U C71U], AUUCCUUUGGCGUAAUGGUAACGCGUUUCCCUCCUAAGGAGAAGACUGCGGGUUCGAGUCCCGUACGGAAUG [G1A G6U C27U C71U] is higher in “yeast fitness (ln)” value: -0.278 for the first, -0.251 for the second.

First: AUUCCUUUGGCGUAAUGGUAACGCGUCUCCCUCCUAAGGAGAAGACUGCGGGUUCGAGUCCCGUAAGGAGUG [G1A G6U C66A A70G C71U]
Second: AUUCCUUUGGCGUAAUGGUAACGCGUCUCCCUCCUAAGGAGAAGACUGCGGGUUCGAGUCCCGUAUGGGGUG [G1A G6U C66U A69G A70G C71U]
The “yeast fitness (ln)” value of the first is higher: -0.0373 for the first, -0.273 for the second.

First: AUUCCUUUGGCGUAAUGGUAACGCGUCUCCCUCCUAAGGAGAAGAUUGCGGGUUCGAGUCCCGUAUGGGAUG [G1A G6U C46U C66U A69G C71U]
Second: AUUCCUUUGGCGUAAUGGUAACGCGUCUCCCUCCUAAGGAGAAGAUUGCGGGUUCGAGUCCCGUAUGGAGUG [G1A G6U C46U C66U A70G C71U]
The “yeast fitness (ln)” value of the first is lower: -0.814 for the first, -0.277 for the second.

First: AUUCCUUUGGCGUAAUGGUAACGCGUCUCCCUCCUAAGGAGAAGAUUGCGGGUUCGAGUCCCGUAAGGGGUG [G1A G6U C46U C66A A69G A70G C71U]
Second: AUUCCUUUGGCGUAAUGGUAACGCGUCUCCCUCCUAAGGAGAAGACUGCGGGUUCGAGUCCCGUACGGAAUG [G1A G6U C71U]
The “yeast fitness (ln)” value of the first is higher: -0.162 for the first, -0.481 for the second.

First: AUUCCUUUGGCGUAAUGGUAACGCGUCUCCCUCCUAAGGAGAAGAUUGCGGGUUCGAGUCCCGUAUGGAGCG [G1A G6U C46U C66U A70G]
Second: AUUCCUUUGGCGUAAUGGUAACGCGUCUCCCUCCUAAGGAGAAGAUUGCGGGUUCGAGUCCCGUAUGGAUCG [G1A G6U C46U C66U A70U]
The “yeast fitness (ln)” value of the first is lower: -0.195 for the first, -0.153 for the second.

Going from AUUCCUUUGGCGUAAUGGUAACGCGUCUCCCUCCUAAGGAGAAGAUUGCGGGUUCGAGUCCCGUACGGAUCG [G1A G6U C46U A70U] to AUUCCUUUGGCGUAAUGGUAACGCGUCUCCCUCCUAAGGAGAAGAUUGCGGGUUCGAGUCCCGUACGGAGCG [G1A G6U C46U A70G], the “yeast fitness (ln)” value falls from -0.14 to -0.173.

Going from ACUCCGUUGGCGUAAUGGUAACGCGUCUCCCUCCUAAGGAGACGACUGCGGGUUCGAGUCCCGUACGGGUCG [G1A U2C A43C A69G A70U] to ACUCCGUUGGCGUAAUGGUAACGCGUCUCCCUCCUAAGGAGACGACUGCGGGUUCGAGUCCCGUACGGGGCG [G1A U2C A43C A69G A70G], the “yeast fitness (ln)” value falls from -0.0414 to -0.151.

Compared with AUUCCUUUGGCGUAAUGGUAACGCGUCUCCCUCCUAAGGAGAAGAUUGCGGGUUCGAGUCCCGUACGGGUCG [G1A G6U C46U A69G A70U], AUUCCUUUGGCGUAAUGGUAACGCGUCUCCCUCCUAAGGAGAAGAUUGCGGGUUCGAGUCCCGUACGGGGCG [G1A G6U C46U A69G A70G] is lower in “yeast fitness (ln)” value: -0.0951 for the first, -0.203 for the second.
